Laboratory results reported in ChEMBL document CHEMBL1133671, “Synthesis and SAR of new 5-phenyl-3-ureido-1,5-benzodiazepines as cholecystokinin-B receptor antagonists” (J Med Chem, 2000).

Columns and labels:
[1] = target: T1, Cholecystokinin receptor type A (Rattus norvegicus, UniProt P30551); experiment: In vitro inhibition of binding of [3H]pCCK-8 against Cholecystokinin type A receptor of rat pancreatic membranes; assay type: cell membranes, Membrane
T1 sequence (P30551 whole entry): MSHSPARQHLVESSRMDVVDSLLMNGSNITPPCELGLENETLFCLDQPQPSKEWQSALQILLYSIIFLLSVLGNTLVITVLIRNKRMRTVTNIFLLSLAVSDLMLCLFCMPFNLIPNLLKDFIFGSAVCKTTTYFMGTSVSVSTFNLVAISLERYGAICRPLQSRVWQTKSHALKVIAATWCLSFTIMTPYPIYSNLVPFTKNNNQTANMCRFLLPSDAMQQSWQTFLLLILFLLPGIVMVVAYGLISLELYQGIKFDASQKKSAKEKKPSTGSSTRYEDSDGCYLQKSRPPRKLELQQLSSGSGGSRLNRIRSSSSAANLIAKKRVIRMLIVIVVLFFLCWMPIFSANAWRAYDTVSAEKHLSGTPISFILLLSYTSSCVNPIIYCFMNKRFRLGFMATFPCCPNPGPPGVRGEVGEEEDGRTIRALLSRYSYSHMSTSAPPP
In short: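 Radioligand displacement of [3H]CCK-8S from membranes: rat pancreas for the CCK-A receptor and guinea-pig cerebral cortex for the CCK-B receptor, using slightly modified published methods. Values are means of n experiments.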

Cavia porcellus = species on record: Cavia porcellus; experiment: Selectivity factor between CCK-B and CCK-A receptors
[2] = target: T1, Cholecystokinin receptor type A; experiment: Inhibition by displacing [3H]CCK-8S against Cholecystokinin type A receptor of rat pancreatic membranes
Mus musculus [3] = experiment: Anxiolytic effect in the mouse black / white box model, when administered intravenously; assay type: functional; conditions: iv
In short: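 Naive mice were placed in an activity box with a brightly illuminated section, and the time they spent there was recorded. The effect was assessed over a dose series and reported as an ED50.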

Mus musculus [4] = experiment: Anxiolytic effect in the mouse black / white box model, when administered orally (po); assay type: functional
In short: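 Naive mice placed in an activity box with a brightly illuminated section. The read-out was the time the mice remained in the lit section. Dose-related effects were assessed, and an ED50 value was derived.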

Rattus norvegicus [5] = experiment: Anxiolytic effect in the rat social interaction test against FG 7142, when administered intraperitoneally; assay type: functional; conditions: ip
Rattus norvegicus [6] = experiment: Anxiolytic effect in the rat social interaction test, when administered orally (po); assay type: functional
Rattus norvegicus [7] = species on record: Rattus norvegicus; experiment: pKB determined against pentagastrin-induced acid secretion in isolated rat gastric mucosa; assay type: functional
In short: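 Isolated rat gastric mucosa used as a gastrin-receptor preparation; acid secretion stimulated with pentagastrin and antagonism expressed as pKB.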

[8] = target: T2, Cholecystokinin receptor type A (Cavia porcellus) (UniProt Q63931); conditions: Gall bladder
T2 sequence (whole entry): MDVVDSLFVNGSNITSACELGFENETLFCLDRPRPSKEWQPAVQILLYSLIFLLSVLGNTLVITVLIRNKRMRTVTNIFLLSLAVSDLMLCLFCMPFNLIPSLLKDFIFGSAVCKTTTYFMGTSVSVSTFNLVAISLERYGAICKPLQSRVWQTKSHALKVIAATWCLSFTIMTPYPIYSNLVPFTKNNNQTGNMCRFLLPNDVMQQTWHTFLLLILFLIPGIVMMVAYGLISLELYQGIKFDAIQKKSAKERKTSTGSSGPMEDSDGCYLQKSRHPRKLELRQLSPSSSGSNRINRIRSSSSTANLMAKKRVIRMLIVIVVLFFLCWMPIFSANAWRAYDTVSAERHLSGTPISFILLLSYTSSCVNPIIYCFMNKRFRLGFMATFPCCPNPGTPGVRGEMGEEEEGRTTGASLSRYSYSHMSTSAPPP

[9] = target: T2, Cholecystokinin receptor type A (Cavia porcellus)
[10] = target: T3, Gastrin/cholecystokinin type B receptor (Homo sapiens) (UniProt P32239); conditions: Cavia porcellus
T3 sequence (whole entry): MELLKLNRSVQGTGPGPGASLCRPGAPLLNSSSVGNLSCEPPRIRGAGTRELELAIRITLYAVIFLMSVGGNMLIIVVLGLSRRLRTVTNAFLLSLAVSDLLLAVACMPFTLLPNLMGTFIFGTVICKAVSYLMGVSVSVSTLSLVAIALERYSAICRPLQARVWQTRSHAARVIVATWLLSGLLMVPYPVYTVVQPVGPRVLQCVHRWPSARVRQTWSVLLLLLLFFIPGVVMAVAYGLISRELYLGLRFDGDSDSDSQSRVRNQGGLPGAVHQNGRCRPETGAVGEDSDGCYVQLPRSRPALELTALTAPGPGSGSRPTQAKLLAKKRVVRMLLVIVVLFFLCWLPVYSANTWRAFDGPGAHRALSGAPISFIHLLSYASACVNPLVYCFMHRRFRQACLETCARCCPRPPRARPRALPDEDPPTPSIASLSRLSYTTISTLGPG

Question: Which Ki [1] does the source give for O=C(Nc1ccc(O)cc1)NC1C(=O)N(CC23C[C@H]4C[C@@H](C2)C[C@@H](C3)C4)c2ccccc2N(c2ccccc2)C1=O (single isomer, unassigned; (+)) here?
Answer: 20400 nM

Question: What about the Ratio (Cavia porcellus) of the same compound?
Answer: 30900

Question: O=C(Nc1ccccc1)NC1C(=O)N(CC23C[C@H]4C[C@@H](C2)C[C@@H](C3)C4)c2ccccc2N(c2ccccc2)C1=O (single isomer, unassigned; (+)) [listing 1 of 2 here] was tested. Which Ki [1] did it give?
Answer: 1620 nM

Question: And the Ki [2]?
Answer: 1480 nM

Question: And the ED50 (Mus musculus [3])?
Answer: 0.03 µg/kg

Question: And the ED50 (Mus musculus [4])?
Answer: 0.05 µg/kg

Question: And the ED50 (Rattus norvegicus [5])?
Answer: 10 µg/kg

Question: What about the ED50 (Rattus norvegicus [6]) of the same compound?
Answer: 1.6 µg/kg

Question: And the pKB (Rattus norvegicus [7])?
Answer: 7.4

Question: Which Ki [1] does the source give for CCOC(=O)CCCOc1ccc(NC(=O)NC2C(=O)N(CC34C[C@H]5C[C@@H](C3)C[C@@H](C4)C5)c3ccccc3N(c3ccccc3)C2=O)cc1 (single isomer, unassigned; (+)) here?
Answer: > 10000 nM

Question: What about the Ratio (Cavia porcellus) of the same compound?
Answer: > 1900

Question: Which results are given for O=C(Nc1ccccc1)NC1C(=O)N(CC23C[C@H]4C[C@@H](C2)C[C@@H](C3)C4)c2ccccc2N(c2ccccc2)C1=O (single isomer, unassigned; (+)) [listing 2 of 2 here]?
Answer: pKB [8]: 5.8; pKB [9]: 5.9; pKB [10]: 8.9

Question: For Cc1cccc(NC(=O)N[C@@H]2N=C(c3ccccc3)c3ccccc3N(C)C2=O)c1 [L-365260], which Ki [2] is on record?
Answer: 0.148 nM
